# Screens as filed in PubChem BioAssay.
# hERG rescue: hERG (human) protection from proarrhythmic block; Q12809; CHO-hERG, FluxOR thallium flux, dofetilide IC70 present; activation (rescue from dofetilide block), less the hit threshold, % at 10 µM; hit rate 0.51% among 310,000; AID 1511;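 active = activation above the mean of controls blocked by dofetilide plus 5 SD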;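 note: thallium influx through hERG after potassium depolarization seen as dye fluorescence rise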
# KCNQ1 act: potentiators or activators of human KCNQ1 potassium channel; hit rate 0.35% among 310,000; CHO-K1 KCNQ1, thallium flux FluxOR fluorescence; hits give high values; B-score at 10 µM; AID 2648; P51787;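 active = fluorescence ratio B-score, a plate-corrected score, at least three library SD, with initial intensity B-score within 5 SD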
# Target sequence (P51787 whole entry, looked up): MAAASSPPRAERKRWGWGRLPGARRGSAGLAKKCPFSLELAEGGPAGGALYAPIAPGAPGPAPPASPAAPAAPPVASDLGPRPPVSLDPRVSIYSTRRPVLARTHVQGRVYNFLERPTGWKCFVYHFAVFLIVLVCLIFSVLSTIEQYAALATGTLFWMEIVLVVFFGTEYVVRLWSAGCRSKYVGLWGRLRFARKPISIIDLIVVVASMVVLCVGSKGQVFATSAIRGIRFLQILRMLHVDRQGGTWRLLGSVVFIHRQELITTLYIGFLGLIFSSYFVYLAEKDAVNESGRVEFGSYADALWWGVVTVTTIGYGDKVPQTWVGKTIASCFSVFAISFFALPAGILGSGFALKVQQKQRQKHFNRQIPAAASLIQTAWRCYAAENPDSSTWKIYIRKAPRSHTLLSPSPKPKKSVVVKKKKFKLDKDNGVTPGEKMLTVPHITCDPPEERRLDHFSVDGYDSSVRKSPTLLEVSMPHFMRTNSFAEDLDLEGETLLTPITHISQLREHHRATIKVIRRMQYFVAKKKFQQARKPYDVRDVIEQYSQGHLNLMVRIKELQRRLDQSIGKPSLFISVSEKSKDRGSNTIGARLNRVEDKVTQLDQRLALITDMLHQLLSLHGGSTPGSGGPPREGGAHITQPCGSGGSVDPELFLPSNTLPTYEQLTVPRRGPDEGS
#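 Assay system: CHO-K1 cells stably expressing KCNQ1. Medium: assay buffer for compound exposure, DMSO matched across wells. Timing: 37 °C overnight plating, 90-min dark dye load, 20-min compound pretreatment. Signal: kinetic FluxOR fluorescence, 10 s baseline plus 110 s post-stimulus.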
# KCNK9 block: blocks the human KCNK9 two-pore domain potassium channel. B-score at 10 µM. hit rate 1.2% among 310,000. Q9NPC2. AID 488922. HEK293 KCNK9, FluxOR thallium flux fluorescence; hits give low values;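 active = ratio B-score over 3 SD below the library mean, with starting fluorescence within 5 SD of its mean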;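 note: negative B-score means less thallium flux so channel inhibition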
# Kir21 inh: blocks the mouse Kir2.1 inward-rectifier potassium channel; P35561; HEK293-Kir2.1, FluxOR thallium flux fluorescence; hits give low values; B-score at 10 µM; hit rate 0.85% among 310,000; AID 1672;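 active = fluorescence ratio B-score at or below minus 3 SD of library scores, with starting-brightness B-score within 2 SD, cut at about -4.2 in these data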;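 note: channel flux triggered by added potassium and thallium sulfate stimulus; B-score of peak minus minimum fluorescence over baseline after thallium stimulus; more negative B-score means stronger Kir2.1 block with less thallium influx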
# KCNQ1 block: blocks the human KCNQ1 potassium channel; B-score at 10 µM; hit rate 1.3% among 310,000; P51787; CHO-K1 KCNQ1, FluxOR thallium flux fluorescence; hits give high values;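 active = compounds whose thallium flux B-score, printed positive for inhibition, exceeds three library SD while starting fluorescence stays within three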;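 note: channel opened by potassium depolarization with thallium stimulus after 20 min compound exposure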
# KCNK3 block: human KCNK3 channel inhibition, primary screen. CHO-KCNK3 thallium flux, FluxOR fluorescence; hits give low values. B-score at 10 µM. hit rate 0.84% among 340,000. AID 602410;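 active = B-score under library mean minus 4 SD, starting fluorescence ratio at most library mean plus 5 SD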;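 note: more negative B-score means stronger inhibition of thallium flux through KCNK3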
# * hit, by the source's call; i = inactive; / = not tested or not shown. The list is not random: actives were taken first. Their share in the collection is about 3.7%.
SMILES,hERG rescue,KCNQ1 act,KCNK9 block,Kir21 inh,KCNQ1 block,KCNK3 block
O=S1OCCN1c1ccccc1 (configuration not stated),-4.0,i,i,-0.08,i,i
CCCc1nnc(NS(=O)(=O)c2ccc(C)cc2)o1,/,/,/,/,/,i
CCc1nc2nc(C)c(NS(=O)(=O)c3ccc(Cl)cc3)c(=O)n2[nH]1,-5.4,i,i,0.06,i,i
Nc1ccc2c(c1)C(=O)C(=O)c1ccccc1-2,6.9*,i,i,0.08,i,i
COc1ccc(OCC(=O)NC(=S)Nc2ccc(N3CCOCC3)c(Cl)c2)cc1,-8.6,13*,i,-0.05,i,i
CCCN(CCC)CCOc1cc(C)ccc1C(C)C,-5.9,i,i,0.22,i,i
c1ccc2c(c1)[nH]c1c(N3CCSCC3)ncnc12,/,/,/,/,/,-9.69*
CC(NC(=O)CC1CCCCC1)c1ccccc1 (configuration not stated),-5.0,i,i,-0.1,i,i
O=C1c2ccccc2C(Nc2ccc(S(=O)(=O)N3CCCCCC3)cc2)N1Cc1ccco1 (configuration not stated),-15.0,i,i,0.01,i,-8.71*
Clc1ccc(CN(Cc2ccccc2)C(c2cccs2)c2nnnn2C2CCCC2)cc1 (configuration not stated),-9.0,i,i,-0.03,i,i
COC(=O)NC(=S)Nc1ccc(Oc2ccc(Cl)cc2)c(Cl)c1,2.9,i,i,0.57,i,i
COC(=O)c1ccc(N2C(=O)CC(SCC(=O)Nc3ccc(OC)cc3)C2=O)cc1 (configuration not stated),-9.6,i,i,1.6,i,i
CC1CN(c2nc3ccccc3nc2C(C#N)C(=O)NCc2ccc3c(c2)OCO3)CC(C)O1 (configuration not stated),-18.7,23*,i,-0.06,i,i
Cc1nnc(OCc2nc3ccccc3n2C)c2ccccc12,-10.6,i,i,-4.71*,i,i
Cc1ccc(S(=O)(=O)NC(C)(C)C)cc1C(=O)OCC(=O)N1CCCC1=O,-7.5,i,i,0.75,i,i
Cn1c(=O)c(C(=O)c2ccccc2)nc2ccccc21,-10.7,i,i,-1.9,i,i
Cc1ccc(C(C)C)c(OCCCCN2CCNCC2)c1,-8.3,i,i,-6.13*,i,i
CC(C)Nc1ccc(Nc2ccnc3cc4ccccc4cc23)cc1,-32.9,i,i,-6.4*,9*,i
COc1ccc(C(O)(C2CCCCC2)C(CN2CCOCC2)c2ccccc2)cc1 (configuration not stated),-12.6,i,i,-0.02,i,i
CN(C)c1ccc(/C=C/c2cc[n+]([O-])cc2)cc1,-38.0,i,i,-10.7,i,/
Cc1ccc(S(=O)(=O)n2nccc2-c2c(-c3ccccc3)noc2C)cc1,-5.4,i,-7.25*,0.47,i,i
O=C(CN1CCN(C(=O)C2CCCO2)CC1)Nc1cc(C(F)(F)F)ccc1Cl (configuration not stated),-2.1,i,i,-5.42,i,i
N#Cc1ccc(CN2CCN(C(=O)CNS(=O)(=O)c3ccc4c(c3)OCCCO4)CC2)cc1,/,/,/,/,/,i
CC(=O)c1c(O)c(C)c(O)c2c1OC1=CC(=O)C(C(C)=O)C(=O)[C@@]12C (some centres not stated),-17.8,i,i,-1.24,7*,i
CC(NC(=O)NC12CC3CC(CC(C3)C1)C2)c1ccc2c(c1)OCO2 (configuration not stated),-17.4,i,i,-1.1,i,i
Cc1[nH]n(-c2nc(-c3ccc(Cl)cc3)cs2)c(=O)c1N=Nc1ccc(O)cc1,-7.9,i,i,0.08,8*,i
COC(=O)c1ccc(NC(=O)Nc2ccc(F)c(Cl)c2)cc1,-8.1,i,i,1.08,6*,i
CCOC(=O)c1sc(=NC(=O)/C=C/c2ccccc2)n(C)c1C,-9.8,i,i,0.1,12*,i
O=C1NN(c2ccc(Cl)c(Cl)c2)C(=O)/C1=C/c1cccc(OC(=O)c2cccs2)c1,-16.1,12*,i,-4.38*,i,/
COc1ccc(Cl)cc1C(=O)NNC(=O)COC(=O)CCN=C1NS(=O)(=O)c2ccccc21,-12.4,i,i,-2.41,i,i
